Screens from PubChem BioAssay.
Hits are enriched below; roughly 1.8% of the tested compounds scored in any of these assays.
M4 PAM – CHRM4 positive allosteric modulation | P08173 | CHO-K1 hM4/Gqi5, Fluo-8 calcium fluorescence, ACh EC20; 0% = ACh EC20, 100% = maximal ACh | activation, % at 3 µM | actives 0.4% (n = 360,000) | AID 624126;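 active = activation above its plate's cutoff, the mean activation of sample wells plus 3 SD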
Target sequence (P08173 whole entry, looked up): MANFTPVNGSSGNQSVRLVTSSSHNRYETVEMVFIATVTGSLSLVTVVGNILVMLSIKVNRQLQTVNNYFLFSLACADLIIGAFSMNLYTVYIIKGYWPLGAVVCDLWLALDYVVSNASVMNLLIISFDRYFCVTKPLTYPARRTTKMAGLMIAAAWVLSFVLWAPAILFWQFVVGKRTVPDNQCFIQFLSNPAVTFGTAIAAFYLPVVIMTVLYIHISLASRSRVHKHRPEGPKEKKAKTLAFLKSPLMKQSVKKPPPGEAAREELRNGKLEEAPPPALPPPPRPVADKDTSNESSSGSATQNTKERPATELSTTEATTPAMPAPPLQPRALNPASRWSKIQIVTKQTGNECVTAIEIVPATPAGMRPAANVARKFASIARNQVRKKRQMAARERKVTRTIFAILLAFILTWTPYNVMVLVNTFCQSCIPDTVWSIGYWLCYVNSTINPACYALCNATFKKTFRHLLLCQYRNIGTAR
CHRM4 agonist – CHRM4 agonism in calcium assay; actives 0.14% (n = 360,000); activation, % at 3 µM; P08173; AID 624127; CHO-K1 hM4/Gqi5, Fluo-8 calcium fluorescence; vehicle 0%, full acetylcholine response 100%;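 active = activation above the run mean over all test wells plus 3 SD, cut at about 32% in these data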;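 note: peak over basal fluorescence ratio per well then scaled between controls; 0% = DMSO wells and 100% = acetylcholine at EC100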
M4 antag – antagonists of human muscarinic M4 receptor (CHRM4); CHO-hM4 cells, ACh EC80, Fluo-8 calcium fluorescence; inhibition, % at 3 µM; actives 0.73% (n = 360,000); AID 624125;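 active = inhibition above its plate's cutoff, the mean inhibition of sample wells plus 3 SD, cut at about 27% in these data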;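 note: 0% = acetylcholine EC80 with DMSO and 100% = DMSO without agonist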
CHRM5 antagonist – blocks acetylcholine activation of human M5 receptor; P08912; CHO-hM5 cells, Fluo-8 calcium fluorescence, ACh EC80; inhibition, % at 3 µM; actives 0.59% (n = 360,000); AID 624040;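 active = inhibition above a per-plate cutoff, the mean of that plate's test compounds plus 3 SD, cut at about 27% in these data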;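 note: 0% = acetylcholine EC80 with DMSO and 100% = DMSO without agonist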
M5 ag – agonists of human muscarinic M5 receptor (CHRM5). P08912. CHO-K1 hM5 cells, Fluo-8 calcium fluorescence; 0% DMSO wells, 100% maximal acetylcholine response. activation, % at 3 µM. actives 0.19% (n = 360,000). AID 624037;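 active = activation above the run's mean over test compounds plus 3 SD, cut at about 23% in these data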;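 note: signal is peak over basal fluorescence ratio across the kinetic read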
CHRM5 PAM – potentiates acetylcholine response at human M5 receptor | actives 0.3% (n = 360,000) | activation, % at 3 µM | CHO-K1 hM5, Fluo-8 calcium, ACh EC20 PAM; 0% = ACh EC20, 100% = ACh EC100 | AID 624038 | P08912;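 active = activation above the run cutoff, the mean activation of all test compounds plus 3 SD, cut at about 18% in these data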
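Assay system: CHO-K1 hM5 cells / Incubation: Fluo-8 loading 80 min at 37 °C plus 30 min room temperature / Technique: Fluo-8 calcium dye fluorescence, kinetic read / Repeats: single replicate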
* hit, by the source's call.

SMILES | M4 PAM | CHRM4 agonist | M4 antag | CHRM5 antagonist | M5 ag | CHRM5 PAM
CCNC(=S)N/N=C/c1cc(C)ccc1C | 6.3 | -2.9 | -6.2 | 1.4 | -5.2 | -6.8
CCCN1CCc2c(sc3nc(SC)n(-c4ccccc4)c(=O)c23)C1 | -3.4 | 1.1 | -3.0 | 12.0 | -6.7 | -3.3
O=C(CCn1cnc2ccccc2c1=O)Nc1ccc2c(c1)OCCO2 | 0.8 | 1.6 | -5.8 | -8.4 | -5.3 | 24.8*
CCN1/C(=C/c2ccc3ccccc3[n+]2CC)C=Cc2ccccc21 | -12.5 | 7.0 | 44.8* | 29.0* | 0.0 | -13.2
CC1Oc2ccc(C#N)cc2N(Cc2cccc(F)c2)C1=O (stereo not given) | 3.7 | -0.6 | -12.2 | -1.0 | -3.2 | -8.4
COc1ccc(S(=O)(=O)Nc2c(C(=O)O)[nH]c3ccc(OC)cc23)cc1 | 14.1 | 0.6 | 5.6 | 7.0 | -3.6 | 1.5
CCOC(=O)C1CCCN(C(=O)COc2ccccc2O)C1 (stereo not given) | -2.6 | 4.5 | 3.3 | 2.7 | 49.5* | -28.6
Cc1cc(OC(=O)c2ccc(S(=O)(=O)N3CCOCC3)cc2)c([N+](=O)[O-])c(=O)[nH]1 | 3.8 | 0.4 | 5.0 | 3.2 | -1.9 | 1.1
Oc1ccc(Cl)cc1C1=NNC(c2cc(Br)cc3c2OCOC3)C1 (stereo not given) | 0.0 | -0.5 | -0.9 | -1.6 | 4.1 | 21.2*
COc1cc(C(=O)OCC(=O)N2CCCC2=O)cc(OC)c1C | 8.7 | 1.0 | -6.5 | -3.7 | 5.6 | 0.2
O=C(CN1CCCC1)NCc1ccccc1 | -2.7 | 0.9 | 5.1 | -2.8 | -1.4 | 5.2
OC(c1cc(F)cc(Cl)c1)c1ncc(-c2ccccc2Cl)[nH]1 (stereo not given) | -10.7 | 6.2 | 2.9 | 3.1 | 0.2 | -3.3
CCCCn1nnnc1NCc1cccnc1 | 11.2 | 1.9 | -5.6 | 31.1* | 5.6 | -2.3
Cc1cccc(NS(=O)(=O)c2cc(OCC(N)=O)c(C)cc2Cl)c1 | -2.1 | 8.7 | -11.7 | 5.0 | 27.5* | -9.2
CCCC(=O)N1CCCC1(C)C(=O)Nc1ccc2c(c1)CCN2C(C)=O (stereo not given) | 3.4 | 0.5 | -10.9 | 10.4 | 1.1 | 0.6
Cc1c(NC(=O)CN2CCC(C(N)=O)CC2)cccc1[N+](=O)[O-] | -1.7 | 1.8 | 3.2 | -2.6 | 2.8 | 21.2*
COCCNC(=O)COc1coc(CN2CCN(Cc3ccccc3)CC2)cc1=O | -0.5 | 2.4 | 4.8 | 14.5 | -1.7 | -0.5
COc1ccc(NS(=O)(=O)c2ccc(C(=O)N(C)Cc3ccc(C)o3)cc2)cc1 | -3.5 | 14.3 | -2.5 | -2.2 | 27.5* | -4.1
Cc1ccc(NS(=O)(=O)c2cc([N+](=O)[O-])ccc2NNC(=S)Nc2cccc(Cl)c2)c(C)c1 | -5.6 | 6.3 | 4.1 | 23.6 | -1.2 | -13.2
Cc1nc2ccccn2c1-c1ccnn1S(=O)(=O)c1ccc(F)cc1 | -40.6 | 13.2 | 11.4 | 10.5 | -0.2 | -25.6
CC(=O)N1c2ccc(S(=O)(=O)N3CCC(C(=O)N4CCN(c5cc(Cl)ccc5C)CC4)CC3)cc2CC1C (stereo not given) | -18.3 | 20.6 | 36.4* | 27.8* | 5.2 | -16.5
CN1CCN(c2ccccc2/C=C2/C(=O)Nc3ccccc32)CC1 | -15.9 | 1.8 | 20.9 | 83.2* | -8.6 | -18.7
CC(C)[N+](C)(C)CC#CC(O)(c1ccccc1)c1ccccc1 | -59.5 | 0.9 | 99.3* | 99.8* | -18.4 | -32.1
Cc1ccc(Cn2cc(CN3CC(N4CCN(CCO)CC4)CS3(=O)=O)nn2)cc1 (stereo not given) | 7.9 | 0.2 | -7.6 | -1.7 | -0.7 | -2.1
CCn1cc([N+](=O)[O-])c(C(=O)N2N=C(c3cccc4ccccc34)CC2c2ccccc2O)n1 (stereo not given) | 4.6 | 4.8 | 15.0 | 1.5 | -3.1 | 29.1*
CNC(=O)CSc1nnc(-c2ccco2)n1-c1ccc(C)cc1 | 9.8 | 1.6 | -4.1 | 2.3 | -4.6 | 5.1
CNCCNC[C@H](Cc1cccc2ccccc12)NCCc1ccccc1 | -1.9 | 2.1 | 5.2 | 12.4 | 0.5 | -1.1
